Measurements taken from ChEMBL document CHEMBL1649165, “Activity profile in vitro of micafungin against Spanish clinical isolates of common and emerging species of yeasts and molds” (2009).
Values after ≈ are worked out from the molar mass of the structure shown.

Columns and labels:
Format in all cases: functional
Candida parapsilosis = test: Antimicrobial activity against Candida parapsilosis by broth microdilution method; details: Lodderomyces parapsilosis
Summary of the method: (§1)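 Clinical isolates from human patients, tested by broth microdilution using the AFST-EUCAST reference procedure for fermentative yeasts. The MIC was read per that reference method.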

Fusarium solani = test: Antimicrobial activity against Fusarium solani by broth microdilution method
Summary of the method: (§2)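 Filamentous fungus clinical isolates tested by the AFST-EUCAST reference broth microdilution method for moulds. For echinocandins, the endpoint was the minimum effective concentration: the lowest drug concentration giving aberrant hyphal growth, read with an inverted microscope.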

Paecilomyces variotii = test: Antimicrobial activity against Paecilomyces variotii by broth microdilution method; summary of the method: as §2
Rhodotorula glutinis = test: Antimicrobial activity against Rhodotorula glutinis by broth microdilution method
Summary of the method: (§3)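 Nonfermentative yeast clinical isolates (Rhodotorula, Trichosporon) tested by broth microdilution. The EUCAST yeast recommendations were followed strictly, with one minor modification to improve growth. MIC was read as the endpoint.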

Naganishia albida = test: Antimicrobial activity against Cryptococcus albidus by broth microdilution method
Summary of the method: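 Clinical isolates of nonfermentative yeasts, tested by broth microdilution following EUCAST recommendations. The only change from that method was a minor modification to improve growth.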

[Candida] intermedia = Antimicrobial activity against Candida intermedia by broth microdilution method; details: Sungouiella intermedia; summary of the method: as §1
Fennellia nivea = test: Antimicrobial activity against Aspergillus niveus by broth microdilution method
Summary of the method: (§4)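 Clinical mould isolates, tested by broth microdilution using the AFST-EUCAST reference method for filamentous fungi. For echinocandins, the endpoint was the minimum effective concentration: the lowest drug concentration giving aberrant hyphal growth, read with an inverted microscope.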

Kluyveromyces marxianus = test: Antimicrobial activity against Candida kefyr by broth microdilution method; summary of the method: as §1
Lecythophora hoffmannii = test: Antimicrobial activity against Lecythophora hoffmannii by broth microdilution method; details: Coniochaeta hoffmannii; summary of the method: as §2
Rhizopus arrhizus = test: Antimicrobial activity against Rhizopus oryzae by broth microdilution method; summary of the method: as §2
Neurospora sitophila = test: Antimicrobial activity against Chrysonilia sitophila by broth microdilution method; summary of the method: as §4
Fusarium proliferatum = test: Antimicrobial activity against Fusarium proliferatum by broth microdilution method; summary of the method: as §4
Magnusiomyces capitatus = test: Antimicrobial activity against Dipodascus capitatus by broth microdilution method
[1] = Antimicrobial activity against Hormographiella aspergillata by broth microdilution method; details: Coprinopsis cinerea; summary of the method: as §2
Trichosporon asahii = test: Antimicrobial activity against Trichosporon asahii by broth microdilution method; summary of the method: as §3
Beauveria bassiana = test: Antimicrobial activity against Beauveria bassiana by broth microdilution method; summary of the method: as §4
[2] = tested on: Cladophialophora bantiana; test: Antimicrobial activity against Cladophialophora bantiana by broth microdilution method; summary of the method: as §4
Debaryomyces hansenii = test: Antimicrobial activity against Candida famata by broth microdilution method; summary of the method: as §1
Pichia kudriavzevii = test: Antimicrobial activity against Candida krusei by broth microdilution method; summary of the method: as §1
[3] = tested on: Cunninghamella bertholletiae; test: Antimicrobial activity against Cunninghamella bertholletiae by broth microdilution method; summary of the method: as §4
Nakaseomyces glabratus = test: Antimicrobial activity against Candida glabrata by broth microdilution method; summary of the method: as §1
Cladosporium = test: Antimicrobial activity against Cladosporium spp. by broth microdilution method; summary of the method: as §4
Candida albicans = test: Antimicrobial activity against Candida albicans by broth microdilution method; summary of the method: as §1
Aureobasidium pullulans = test: Antimicrobial activity against Aureobasidium pullulans by broth microdilution method
Clavispora lusitaniae = test: Antimicrobial activity against Candida lusitaniae by broth microdilution method; summary of the method: as §1
[4] = tested on: Kazachstania pintolopesii; test: Antimicrobial activity against Candida pintolopesii by broth microdilution method; details: Arxiozyma pintolopesii; summary of the method: as §1
Hortaea werneckii = test: Antimicrobial activity against Hortaea werneckii by broth microdilution method
Coprinellus domesticus = test: Antimicrobial activity against Hormographiella verticillata by broth microdilution method; summary of the method: as §2
Lichtheimia corymbifera = test: Antimicrobial activity against Mycocladus corymbiferus by broth microdilution method; summary of the method: as §2
Scedosporium apiospermum = test: Antimicrobial activity against Scedosporium apiospermum by broth microdilution method; summary of the method: as §2
Candida orthopsilosis = test: Antimicrobial activity against Candida orthopsilosis by broth microdilution method; details: Lodderomyces orthopsilosis; summary of the method: as §1
[Candida] inconspicua = Antimicrobial activity against Candida inconspicua by broth microdilution method; details: Pichia inconspicua; summary of the method: as §1
Mucor = test: Antimicrobial activity against Mucor spp.by broth microdilution method; summary of the method: as §2
Candida tropicalis = test: Antimicrobial activity against Candida tropicalis by broth microdilution method; summary of the method: as §1
Aspergillus flavus = test: Antimicrobial activity against Aspergillus flavus by broth microdilution method; summary of the method: as §4
Wickerhamomyces anomalus = test: Antimicrobial activity against Candida pelliculosa by broth microdilution method; details: Hansenula anomala; summary of the method: as §1
Lomentospora prolificans = test: Antimicrobial activity against Scedosporium prolificans by broth microdilution method; summary of the method: as §2
Fusarium equiseti = test: Antimicrobial activity against Fusarium equiseti by broth microdilution method; summary of the method: as §4
Aspergillus = test: Antimicrobial activity against Aspergillus spp. by broth microdilution method; summary of the method: as §4
Yarrowia lipolytica = test: Antimicrobial activity against Yarrowia lipolytica by broth microdilution method
Aspergillus terreus = test: Antimicrobial activity against Aspergillus terreus by broth microdilution method; summary of the method: as §4

## CC[C@H](C)C[C@H](C)CCCCCCCCC(=O)N[C@H]1C[C@@H](O)[C@@H](NCCN)NC(=O)[C@@H]2[C@@H](O)CCN2C(=O)[C@H]([C@H](O)CCN)NC(=O)[C@H]([C@H](O)[C@@H](O)c2ccc(O)cc2)NC(=O)[C@@H]2C[C@@H](O)CN2C(=O)[C@H]([C@@H](C)O)NC1=O [CASPOFUNGIN]
Candida parapsilosis
  MIC50: 1 µg/mL (≈ 0.915 µM)
  MIC90: 1 µg/mL (≈ 0.915 µM)
Fusarium solani
  MIC50: > 16 µg/mL
  MIC90: > 16 µg/mL
Paecilomyces variotii
  MIC50: 0.5 µg/mL (≈ 0.457 µM)
  MIC90: 4 µg/mL (≈ 3.66 µM)
Rhodotorula glutinis
  MIC50: > 16 µg/mL
  MIC90: > 16 µg/mL
Naganishia albida
  MIC50: > 16 µg/mL
  MIC90: > 16 µg/mL
[Candida] intermedia
  MIC50: 0.06 µg/mL (≈ 0.0549 µM)
  MIC90: 0.5 µg/mL (≈ 0.457 µM)
Fennellia nivea
  MIC50: 0.12 µg/mL (≈ 0.11 µM)
  MIC90: 0.5 µg/mL (≈ 0.457 µM)
Kluyveromyces marxianus
  MIC50: 0.06 µg/mL (≈ 0.0549 µM)
  MIC90: 0.12 µg/mL (≈ 0.11 µM)
Lecythophora hoffmannii
  MIC50: 0.25 µg/mL (≈ 0.229 µM)
  MIC90: 1 µg/mL (≈ 0.915 µM)
Rhizopus arrhizus
  MIC50: > 16 µg/mL
  MIC90: > 16 µg/mL
Neurospora sitophila
  MIC50: > 16 µg/mL
  MIC90: > 16 µg/mL
Fusarium proliferatum
  MIC50: > 16 µg/mL
  MIC90: > 16 µg/mL
Magnusiomyces capitatus
  MIC50: > 16 µg/mL
  MIC90: > 16 µg/mL
[1]
  MIC50: > 16 µg/mL
  MIC90: > 16 µg/mL
Trichosporon asahii
  MIC50: > 16 µg/mL
  MIC90: > 16 µg/mL
Beauveria bassiana
  MIC50: > 16 µg/mL
  MIC90: > 16 µg/mL
[2]
  MIC50: 0.25 µg/mL (≈ 0.229 µM)
  MIC90: 1 µg/mL (≈ 0.915 µM)
Debaryomyces hansenii
  MIC50: 0.06 µg/mL (≈ 0.0549 µM)
  MIC90: 0.5 µg/mL (≈ 0.457 µM)
Pichia kudriavzevii
  MIC50: 0.25 µg/mL (≈ 0.229 µM)
  MIC90: 0.5 µg/mL (≈ 0.457 µM)
[3]
  MIC50: > 16 µg/mL
  MIC90: > 16 µg/mL
Nakaseomyces glabratus
  MIC50: 0.12 µg/mL (≈ 0.11 µM)
  MIC90: 0.25 µg/mL (≈ 0.229 µM)
Cladosporium
  MIC50: 0.25 µg/mL (≈ 0.229 µM)
  MIC90: 1 µg/mL (≈ 0.915 µM)
Candida albicans
  MIC50: 0.06 µg/mL (≈ 0.0549 µM)
  MIC90: 0.12 µg/mL (≈ 0.11 µM)
Aureobasidium pullulans
  MIC50: 0.25 µg/mL (≈ 0.229 µM)
  MIC90: 1 µg/mL (≈ 0.915 µM)
Clavispora lusitaniae
  MIC50: 0.5 µg/mL (≈ 0.457 µM)
  MIC90: 1 µg/mL (≈ 0.915 µM)
[4]
  MIC50: 0.06 µg/mL (≈ 0.0549 µM)
  MIC90: 0.5 µg/mL (≈ 0.457 µM)
Hortaea werneckii
  MIC50: 0.25 µg/mL (≈ 0.229 µM)
  MIC90: 1 µg/mL (≈ 0.915 µM)
Coprinellus domesticus
  MIC50: > 16 µg/mL
  MIC90: > 16 µg/mL
Lichtheimia corymbifera
  MIC50: > 16 µg/mL
  MIC90: > 16 µg/mL
Scedosporium apiospermum
  MIC50: 2 µg/mL (≈ 1.83 µM)
  MIC90: > 16 µg/mL
Candida orthopsilosis
  MIC50: 0.06 µg/mL (≈ 0.0549 µM)
  MIC90: 0.5 µg/mL (≈ 0.457 µM)
[Candida] inconspicua
  MIC50: 0.06 µg/mL (≈ 0.0549 µM)
  MIC90: 0.5 µg/mL (≈ 0.457 µM)
Mucor
  MIC50: > 16 µg/mL
  MIC90: > 16 µg/mL
Candida tropicalis
  MIC50: 0.12 µg/mL (≈ 0.11 µM)
  MIC90: 0.25 µg/mL (≈ 0.229 µM)
Aspergillus flavus
  MIC50: > 16 µg/mL
  MIC90: > 16 µg/mL
Wickerhamomyces anomalus
  MIC50: 0.06 µg/mL (≈ 0.0549 µM)
  MIC90: 0.5 µg/mL (≈ 0.457 µM)
Lomentospora prolificans
  MIC50: 8 µg/mL (≈ 7.32 µM)
  MIC90: > 16 µg/mL
Fusarium equiseti
  MIC50: > 16 µg/mL
  MIC90: > 16 µg/mL
Aspergillus
  MIC50: 0.12 µg/mL (≈ 0.11 µM)
  MIC90: 0.5 µg/mL (≈ 0.457 µM)
Yarrowia lipolytica
  MIC50: 0.5 µg/mL (≈ 0.457 µM)
  MIC90: 1 µg/mL (≈ 0.915 µM)
Aspergillus terreus
  MIC50: 1 µg/mL (≈ 0.915 µM)
  MIC90: 2 µg/mL (≈ 1.83 µM)
